Screening results from PubChem BioAssay.
Sampled rows, rich in hits. Any-hit rate of the full collection: about 4.4%.
HSF-1 act: increases HSF-1 driven luciferase reporter signal | NIH3T3-HGL HSF-1 luciferase reporter, MG132, 8 h; 100% = twice DMSO control signal | activation, % at 9 µM | 300,000 tested, 1.7% active | AID 504408;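 active means mean replicate activation of at least 50% with a set share of replicates each reaching 50%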;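 further: 0% = median of the neutral control wells and 100% = twice that signal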
HIF activator: HIF pathway transcriptional activation. activation, % at 7.5 µM (by protocol). U2OS HRE-luciferase reporter, luminescence; normalized: DMSO 0%, desferrioxamine 100%. 300,000 tested, 0.32% active;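 active means mean activation of at least 10% of the iron chelator positive control signal, with at least half of replicates also reaching 10%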
HSF1 inh: HSF1 inhibition; 300,000 tested, 0.77% active; AID 2098; activity change, negative = inhibition, % at 7.5 µM (by protocol); NIH3T3-HGL HSE-luciferase, MG132-induced, luminescence 8 h; hits give low values;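 active means more than half of replicate wells show activity change below -50%, luminescence cut by over half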;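 further: luciferase reports HSF-1 transcriptional activity via heat shock element; 0% = median of DMSO wells and -100% = zero luminescence signal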
Calb FLC: affects C. albicans growth with fluconazole; 300,000 tested, 0.57% active; growth inhibition, % (no concentration beside the values); C. albicans CaCi-2 + fluconazole, Alamar Blue growth, 48 h;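 active means growth inhibition above about 58% in most replicates, limit read from the data, passing the limit was not always enough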;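 further: all wells also contain fluconazole at 8 µg/ml as a sub-toxic cotreatment; 0% = median of DMSO wells and 100% = median of geldanamycin control wells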
T cruzi repl: blocks replication of Trypanosoma cruzi; AID 1885; T. cruzi beta-gal in NIH3T3, luminescence, 90 h; 300,000 tested, 1.4% active; inhibition, % (no concentration beside the values);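 active means mean inhibition across valid replicates above about 55%, limit read from the data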;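 further: signal also drops with host cell toxicity which is not excluded here; 0% = plate median of DMSO wells and 100% = zero luminescence signal; higher percent means less beta-gal luminescence so fewer parasites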
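Assay system: NIH/3T3 fibroblasts plus reporter T. cruzi. Amount: NIH/3T3 cells, 5,000 per well. Buffer or medium: DMEM, 2% fetal bovine serum. Doses: compound pinned at 50 nL/well, DMSO. Schedule: ≥90 h infection period, 3 h prior cell attachment. Signal: luminescent β-galactosidase signal after 60 min lysis. Read-out: parasite load inhibition, %.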
* marks the source's active call; other numbers are inactive results.

Results for COCCNC(=O)CN(C(=O)CCC(=O)Nc1ccccn1)c1ccc(C)c(C)c1 ?
HSF-1 act: 32; HIF activator: -22; HSF1 inh: 2; Calb FLC: -4; T cruzi repl: -5

What do the screens show for `Cc1ccc(/C(N)=N/OC(=O)CSc2ccccc2)cc1`?
HSF-1 act: 62*; HIF activator: 1; HSF1 inh: 45; Calb FLC: -16; T cruzi repl: 4

What do the screens show for `COc1ccc(-c2nc(-c3ccncc3)no2)cc1OC`?
HSF-1 act: 15; HIF activator: 3; HSF1 inh: 2; Calb FLC: 102*; T cruzi repl: -1

How did COc1cccc(C2CC(c3ccc(C)cc3)n3ncnc3N2)c1 (stereo unspecified) do in these assays?
HSF-1 act: 9; HIF activator: 0; HSF1 inh: -4; Calb FLC: -2; T cruzi repl: 13

How did Cc1ncc(C[n+]2csc(CCOC(=O)CC34CC5CC(CC(C5)C3)C4)c2C)c(N)n1 do in these assays?
HSF-1 act: -6; HIF activator: 1; HSF1 inh: 3; Calb FLC: -7; T cruzi repl: 22

Results for COC(=O)CN(c1cccc(C)c1)S(=O)(=O)c1ccccc1 ?
HSF-1 act: 10; HIF activator: 1; HSF1 inh: 9; Calb FLC: 2; T cruzi repl: -7

What do the screens show for `CC(=O)Nc1ccc(NC(=O)CSc2ccc3nnc(CCNS(=O)(=O)c4ccc(C)cc4)n3n2)cc1`?
HSF-1 act: -5; HIF activator: -1; HSF1 inh: -2; Calb FLC: 77*; T cruzi repl: -20

Results for Cc1ccc(NC(=O)COC(=O)c2ccc3c(c2)OCO3)cc1S(=O)(=O)N1CCCCC1 ?
HSF-1 act: 56*; HIF activator: 0; HSF1 inh: 18; Calb FLC: -4; T cruzi repl: -2

Results for O=C(N/N=C\c1cn[nH]c1-c1ccccc1)c1cccs1 ?
HSF-1 act: -80; HIF activator: 3; HSF1 inh: -74*; Calb FLC: 5; T cruzi repl: -18

What do the screens show for `COc1ccc2oc(C(=O)OCC(=O)N(C)CC(=O)Nc3ccc(C)cc3)c(C)c2c1`?
HSF-1 act: -61; HIF activator: 0; HSF1 inh: -51*; Calb FLC: -22; T cruzi repl: -6

What do the screens show for `Cc1ccc(-c2nnc(COC(=O)c3cc(=O)[nH]c4ccccc34)o2)cc1`?
HSF-1 act: 11; HIF activator: -1; HSF1 inh: -1; Calb FLC: -13; T cruzi repl: -19

What do the screens show for `Cc1ccc(-c2c[n+](Cc3cccc(Cl)c3)c3n2CCC3)cc1`?
HSF-1 act: -11; HIF activator: -1; HSF1 inh: -8; Calb FLC: 0; T cruzi repl: 67*

What do the screens show for `Cc1ccc(-c2nc3ccccc3[nH]2)cc1NC(=O)c1ccc2c(c1)OCO2`?
HSF-1 act: 88*; HIF activator: 1; HSF1 inh: 34; Calb FLC: -8; T cruzi repl: 25

How did O=C(N/N=C/c1ccc([N+](=O)[O-])o1)C(O)c1ccccc1 (stereo unspecified) do in these assays?
HSF-1 act: 13; HIF activator: 0; HSF1 inh: 19; Calb FLC: -2; T cruzi repl: 76*

What do the screens show for `Cc1ccc(-c2cc(C(F)F)n3ncc(C(=O)N4CCN5CCCC5C4)c3n2)cc1` (stereo unspecified)?
HSF-1 act: 2; HIF activator: 0; HSF1 inh: 0; Calb FLC: -1; T cruzi repl: 3

Results for COc1ccc(-c2csc(-c3cccs3)n2)c(OC)c1 ?
HSF-1 act: 61*; HIF activator: 5; HSF1 inh: 24; Calb FLC: 38; T cruzi repl: -18

How did Cc1ccc(-c2[nH]ncc2C(=O)c2ccc(Br)cc2)c(O)c1 do in these assays?
HSF-1 act: 71*; HIF activator: -23; HSF1 inh: 15; Calb FLC: 15; T cruzi repl: -3

How did O=C(C1=C[C@@H](C2CCCCC2)C[C@@H](OCc2ccc(CO)cc2)O1)N1CCN(Cc2ccc3c(c2)OCO3)CC1 do in these assays?
HSF-1 act: -3; HIF activator: -3; HSF1 inh: -5; Calb FLC: 17; T cruzi repl: 42

What do the screens show for `O=C(N/N=C/c1cc([N+](=O)[O-])ccc1O)C1CCCCC1`?
HSF-1 act: -7; HIF activator: 1; HSF1 inh: -8; Calb FLC: 9; T cruzi repl: -2
